For 71 molecules, B-score results are on record in PubChem BioAssay AID2237 (Johns Hopkins Ion Channel Center, 2010).

Among all 310,000 compounds or so, about 1,500 (0.48%) were called active.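 The calls were made as follows: active = B-score above 5 SD of library B-scores, and initial fluorescence ratio not above library mean plus 5 SD; inactive = the rest.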 This excerpt belongs to a sample that is enriched for actives.

Sequence of Short transient receptor potential channel 4 (Mus musculus) (Q9QUQ5 whole entry, looked up): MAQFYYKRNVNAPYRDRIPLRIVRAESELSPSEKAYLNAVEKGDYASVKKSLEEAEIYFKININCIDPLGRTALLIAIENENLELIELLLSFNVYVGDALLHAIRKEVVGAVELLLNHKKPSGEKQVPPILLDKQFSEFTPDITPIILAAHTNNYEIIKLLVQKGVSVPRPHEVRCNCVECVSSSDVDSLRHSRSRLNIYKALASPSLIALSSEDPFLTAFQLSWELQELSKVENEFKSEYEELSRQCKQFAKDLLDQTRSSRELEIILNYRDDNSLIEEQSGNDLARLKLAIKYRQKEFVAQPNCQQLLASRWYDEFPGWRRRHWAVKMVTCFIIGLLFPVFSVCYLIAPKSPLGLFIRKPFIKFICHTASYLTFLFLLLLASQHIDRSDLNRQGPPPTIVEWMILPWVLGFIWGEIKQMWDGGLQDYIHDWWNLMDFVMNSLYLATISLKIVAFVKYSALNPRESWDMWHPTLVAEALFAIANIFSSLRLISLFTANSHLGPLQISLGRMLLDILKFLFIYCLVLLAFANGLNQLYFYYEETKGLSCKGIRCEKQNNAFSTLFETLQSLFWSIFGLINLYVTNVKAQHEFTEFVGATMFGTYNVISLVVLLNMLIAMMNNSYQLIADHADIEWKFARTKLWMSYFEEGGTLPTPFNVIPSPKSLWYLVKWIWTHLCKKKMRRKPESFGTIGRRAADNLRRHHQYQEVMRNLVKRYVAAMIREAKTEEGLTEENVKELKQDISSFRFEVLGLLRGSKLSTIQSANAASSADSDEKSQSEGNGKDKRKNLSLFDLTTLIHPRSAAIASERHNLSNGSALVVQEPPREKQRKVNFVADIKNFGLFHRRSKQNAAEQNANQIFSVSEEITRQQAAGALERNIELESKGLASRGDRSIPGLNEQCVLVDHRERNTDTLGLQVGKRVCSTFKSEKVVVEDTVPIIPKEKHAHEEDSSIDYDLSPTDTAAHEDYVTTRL

In the experiment the target is Short transient receptor potential channel 4 (Mus musculus) (UniProt Q9QUQ5). Briefly: TRPC4 cation channel opening, calcium rise – Fluo4 calcium, HEK293 TRPC4beta/mu-opioid cells, primary screen (AID 2237).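 As to B-score: positive B-score marks a calcium rise read as TRPC4 activation.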 Particulars: Fluo4 calcium fluorescence, at 10 µM; active compounds read high. The method in brief:
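Material: TRPC4beta and mu-opioid receptor HEK293 stable cells | Incubation: 45 min room-temperature Fluo4 loading, 110 s read | Detection: Kinetic Fluo4 calcium fluorescence | Measure: Integrated baseline-normalised fluorescence ratio, converted to per-well B score | Benchmarks: Low control buffer alone, high control maximal DAMGO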
For the molecule `CC(=O)OC(C)C[N+](C)(C)C` (stereo unspecified), the B-score was 57 (active).
On to `OCCNCCOc1ccc(Cl)c(Cl)c1`, for which the B-score was 70 (active).
In the case of `O=C(NNC(=S)NCc1ccco1)C(c1ccccc1)c1ccccc1` it was “inactive”; in that of `CC1CCCN(CCOCCOc2ccccc2-c2ccccc2)C1` (stereo unspecified), 54 (active).
As for `S=C(Nc1ccc(Br)cc1)NC1CCN(Cc2ccccc2)CC1`, the entry is “inactive”; as for `COc1ccc(CN2CCNC(=O)C2CC(=O)N(C)Cc2ccccn2)cc1OC` (stereo unspecified), “inactive”.
As for `CCOc1ccc(N(CC(=O)NCCOc2ccccc2OC)S(=O)(=O)c2ccccc2)cc1`, the entry is “inactive”.
Turning to `c1ccc(C[C@H]2CNCCN2CCC23CC4CC(CC(C4)C2)C3)cc1`, the B-score result was “inactive”.
In the case of `COc1cccc(CN2CCNC(=O)C2CC(=O)N(C)CCc2ccccn2)c1` (stereo unspecified) it was 132 (active); in that of `CC(NC(=S)Nc1ccccc1)C(c1cccs1)N1CCOCC1` (stereo unspecified), “inactive”; in that of `Cc1ccc(C23CC4CC(CC(C(=O)NCC(=O)O)(C4)C2)C3)cc1`, “inactive”.
In the case of `CC(=O)c1ccc(S(=O)(=O)Nc2ccc(-c3ccc4nncn4n3)cc2)cc1` it was “inactive”; in that of `COc1ccc2c(c1)SC(C)CC2=O` (stereo unspecified), “inactive”; in that of `COc1ccc(CCN(C)CCN2C(=O)c3ccccc3C2=O)cc1OC`, 159 (active).
As for `COc1cccc(CNC(=O)CCC2CCCN(Cc3ccc(OC(F)F)cc3)C2)c1` (stereo unspecified), the entry is “inactive”; as for `CC1(C)CC(N2CCN(C(c3ccccc3)c3ccccc3)CC2)=CC(=[N+]2CCCCC2)C1`, “inactive”; as for `CN1CCN(NC(=O)Nc2ccc(Br)cc2)CC1`, “inactive”.
In the case of `O=C1CCN(C(=O)Nc2ccccc2)N1`, the B-score entry is “inactive”.
Regarding `CC1CCCCN1S(=O)(=O)c1ccc(C(=O)Nc2nnc(-c3cccs3)o2)cc1` (stereo unspecified), the B-score was 74 (active).
In the case of `COc1ccc(Cl)cc1S(=O)(=O)N1CCC(O)(c2ccc(Cl)cc2)CC1` it was “inactive”.
As to `COc1ccc(C2CC(c3ccc(Cl)cc3Cl)Nc3nc(N)nn32)cc1OC` (stereo unspecified), the B-score result was “inactive”.
As for `CC(=O)c1ccc(N2CCN(C(=O)CCc3ccccc3)CC2)cc1`, the entry is “inactive”.
As to `CCN(CC(=O)Nc1ccc(S(=O)(=O)N2CCCC2)cc1)CC(=O)Nc1cccc(OC)c1`, the B-score entry was “inactive”.
As for `COC(=O)C1(C)CC1(c1ccccc1)c1ccccc1` (stereo unspecified), the entry is “inactive”.
As for `O=C(Nc1ccc2sc3ccccc3c(=O)c2c1)c1ccccc1Cl`, the entry is “inactive”.
Turning to `CN(C)C(CNC(=O)Cc1ccc([N+](=O)[O-])cc1)c1ccccc1` (stereo unspecified), the B-score is 179 (active).
Consider `COc1ccc(CCN2C(=O)C(C)=C(C)C2=O)cc1OC`, for which the B-score result is “inactive”.
As for `CCNc1nc(SCCOc2ccccc2)nc(N(C)C)n1`, the entry is “inactive”; as for `COc1ccc(-n2nc(C(=O)NCC(=O)Nc3cccc(C)n3)c3ccccc3c2=O)cc1`, “inactive”; as for `S=c1nc(C23CC4CC(CC(C4)C2)C3)nc2sccn12`, “inactive”.
Turning to `Cc1ccc(S(=O)(=O)NCCC(=O)NNC(=O)C2COc3ccccc3O2)cc1` (stereo unspecified), the B-score entry was “inactive”.
As for `CCN(CC(=O)NCc1cccs1)C(=O)c1ccc(OC)c(S(=O)(=O)N2CCOCC2)c1`, the entry is “inactive”.
In the case of `NS(=O)(=O)c1ccc(CCNc2nc(C(F)(F)F)nc3ccccc23)cc1` it was “inactive”; in that of `COc1cc(OC)c(-n2cc(-c3ccc(Cl)cc3)[nH]c2=O)cc1Cl`, 63 (active).
As for `COc1ccc(CNC(=O)c2ccc3oc(C(C)C)nc3c2)cc1`, the entry is “inactive”; as for `CC(O)CN(Cc1ccc(Cl)cc1)CC(C)O` (stereo unspecified), “inactive”; as for `COc1ccc(N2CCN(C(=O)CCNC(=O)c3ccc(Br)cc3)CC2)cc1`, “inactive”.
For `COC(=O)C1=C(C)N(C)C(=S)NC1c1ccccc1` (stereo unspecified), the B-score result was “inactive”.
As for `CC(c1cccnc1)N(CCN(C)C)C(=O)Nc1ccc(Cl)c(Cl)c1` (stereo unspecified), the figure is 62 (active).
In the case of `O=S(=O)(c1ccccc1)N1CCC(c2ccccc2)CC1` it was “inactive”.
As for `Cc1cc(C)cc(OCC(=O)NC(C)c2ccccc2)c1` (stereo unspecified), the entry is “inactive”.
In the case of `Cc1nc(CNS(=O)(=O)c2cccnc2)cs1`, the B-score result was “inactive”.
As for `COc1ccccc1N(CC(=O)N1CCCCC1)S(=O)(=O)c1ccccc1`, the figure is 56 (active); as for `CC1CN(CCCOc2ccccc2-c2ccccc2)CC(C)O1` (stereo unspecified), “inactive”.
On to `CS(=O)(=O)N(CC(=O)Nc1ccc(Cl)c(Cl)c1)C1CCCCC1`, for which the B-score result is “inactive”.
In the case of `CCOc1c2ccc(C(=O)NC3CCCc4ccccc43)cc2nn1CC` (stereo unspecified) it was “inactive”; in that of `COc1cccc(NC(C)=[N+](C)CCNS(=O)(=O)c2ccc(Cl)cc2)c1`, “inactive”.
In the case of `Cc1nc(/N=C(\N)NC(=O)NC2CCCCC2)nc2ccccc12` it was 90 (active); in that of `Cc1ccc(S(=O)(=O)N2CCC(N3CCCCCC3)CC2)cc1`, “inactive”; in that of `COC(=O)c1sc(-c2ccc(C(C)(C)C)cc2)cc1NC(=O)/C=C/C(=O)O`, “inactive”.
As for `CN(C)CCCN(C(=O)c1ccc(S(=O)(=O)N2CCCCCC2)cc1)c1nc2cc3c(cc2s1)OCCO3`, the entry is “inactive”; as for `CC(C)Oc1c(Br)cc(Br)cc1/C=N/NC(N)=S`, “inactive”; as for `Cc1ccnc(NC(=O)CCNS(=O)(=O)c2ccc(C)c(C)c2)c1`, “inactive”.
In the case of `N[C@@H](Cc1ccccc1)C(=O)N1CCC(C(=O)NCC(=O)Nc2ccc(F)cc2)CC1`, the B-score result is “inactive”.
As for `C=C(C)CSc1nnc(-c2ccc(C)cc2)n1N`, the entry is “inactive”.
As to `CCOc1ccccc1C1CC(c2ccc(Cl)cc2)Nc2nc(N)nn21` (stereo unspecified), the B-score is 116 (active).
For `Cc1ccc(CN2CCN(Cc3ccccc3-c3ccco3)CC2CCO)o1` (stereo unspecified), the B-score entry is “inactive”.
`COc1cccc(-c2nc(CS(=O)(=O)CC(=O)NCCc3ccc(OC)c(OC)c3)c(C)o2)c1`: the B-score entry is “inactive”.
In the case of `CN(Cc1ccco1)S(=O)(=O)c1nnc(NC(=O)c2ccccc2)s1` it was “inactive”; in that of `COCCN1C(=O)N[C@@H](CCc2ccccc2)[C@H](C(C)=O)[C@H]1C`, “inactive”.
As for `OC(CNCCc1ccc(Cl)cc1Cl)COc1ccccc1` (stereo unspecified), the figure is 44 (active); as for `Cc1ccc(S(=O)(=O)N(Cc2cc3ccccc3[nH]c2=O)CC2CCCO2)cc1` (stereo unspecified), “inactive”.
In the case of `COc1cc(SC#N)ccc1N=Cc1c(C)[nH]n(-c2ccc(C)cc2)c1=O` it was “inactive”; in that of `Cc1ccc(CC2CC(=O)N(c3cc(C)ccc3C)C2=O)cc1` (stereo unspecified), “inactive”.
`CC(NC(=O)COC(=O)c1ccc(Cl)cc1O)c1ccc(F)cc1` (stereo unspecified): the B-score result was “inactive”.
As for `NC(=O)CSc1nnc(NC(=O)c2ccc3ccccc3c2)s1`, the entry is “inactive”; as for `Cc1ccc(S(=O)(=O)NCC(=O)N(CC(=O)NCC2CCCO2)c2cccc(F)c2)cc1` (stereo unspecified), “inactive”; as for `OCCNCc1cccc(OCc2ccccc2Cl)c1`, “inactive”.
In the case of `O=S(=O)(Oc1ccccc1C(=S)N1CCOCC1)c1ccc(Cl)cc1` it was “inactive”; in that of `CC(=O)N1CCN(CC(c2ccccc2)c2ccccc2)CC1`, “inactive”.
In the case of `CCOc1ccccc1-c1nc(CN2CCC(C(=O)N3CCOCC3)CC2)c(C)o1` it was “inactive”.
